ChEMBL document CHEMBL1137729, “Synthesis, evaluation and 3D QSAR analysis of novel estradiol-RGD octapeptide conjugates with oral anti-osteoporosis activity” (Eur J Med Chem, 2009)
Activity calls are given as the source filed them. The rule behind the calls is not given here. Residues, ends and D or L forms follow the SMILES beside them. *: point of attachment. Succinyl(O17-estradiol) = C[C@]12CC[C@@H]3c4ccc(O)cc4CC[C@H]3[C@@H]1CC[C@@H]2OC(=O)CCC(=O)*; Acetyl(estradiol-3-yloxy) = C[C@]12CC[C@@H]3c4ccc(OCC(=O)*)cc4CC[C@H]3[C@@H]1CC[C@@H]2O

Experiments:
[1] = Stability in presence of pepsin at 37 degC after 90 mins; type: ADME; conditions: isolated protein, 1.5 h
[2] = tested on: Mus musculus; assay: Antiosteoporosis activity in osteoporotic female mouse at 4 umol/kg, po; type: functional, organism-based
[3] = species: Mus musculus; assay: Inhibition of PAF-induced platelet aggregation in osteoporotic female mouse by ex vivo platelet aggregation assay; type: functional, organism-based
[4] = Stability in presence of pepsin at 37 degC after 4 hrs; type: ADME; conditions: isolated protein
[5] = species: Mus musculus; assay: Inhibition of ADP-induced platelet aggregation in osteoporotic female mouse by ex vivo platelet aggregation assay; type: functional, organism-based
[6] = tested on: Mus musculus; assay: Antiosteoporosis activity in ovariectomized ICR mouse assessed as calcium level in serum at 110.3 nmol/kg, po treated for 4 weeks measured after 1 day of last treatment by o-methyl-phenolphthalein method; type: functional
How it was run: (§1)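 Ovariectomized female mice dosed orally with 110.3 nmol/kg in 0.5% carboxymethylcellulose once daily for 4 weeks, starting day 5 after surgery. Blood taken from the orbit the day after the last dose, stood 30 min, centrifuged 3000g for 20 min, serum stored at −20 °C. Calcium read by o-methylphenolphthalein complexone; phosphorus by molybdenum blue.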

[7] = tested on: Mus musculus; assay: Toxicity in ovariectomized ICR mouse assessed as liver weight at 110.3 nmol/kg, po treated for 4 weeks measured after 1 day of last treatment; type: organism-based; conditions: in vivo, 24 h
How it was run: (§2)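 OVX mice dosed orally once daily with 110.3 nmol/kg in 0.5% carboxymethylcellulose for 4 weeks. The day after the last dose, mice were anesthetized with pentobarbital (40.0 mg/kg ip) and killed; uteri, lungs, livers and spleens were removed and weighed directly and their morphology noted.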

[8] = tested on: Mus musculus; assay: Antiosteoporosis activity in ovariectomized ICR mouse assessed as phosphorous content in femur at 110.3 nmol/kg, po treated for 4 weeks measured after 1 day of last treatment by molybdenum blue method; type: functional
[9] = tested on: Mus musculus; assay: Antiosteoporosis activity in ovariectomized ICR mouse assessed as length of femur at 110.3 nmol/kg, po treated for 4 weeks measured after 1 day of last treatment; type: functional
How it was run: (§3)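 Female mice, ovariectomized (sham: laparotomy only); from day 5 post-surgery dosed orally once daily with 110.3 nmol/kg in 0.2 ml 0.5% carboxymethylcellulose for 4 weeks (vehicle to OVX/sham). Left femur taken the day after the last dose, cleaned of muscle, length measured, defatted in chloroform–methanol (2:1, 2×3 h), dried 120 °C 6 h and weighed, ashed 800 °C 8 h and weighed. Mineral content = ash/dry weight; femur ash dissolved in 6 N HCl, diluted, calcium by o-methylphenolphthalein complexone. n = 12.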

[10] = tested on: Mus musculus; assay: Toxicity in ovariectomized ICR mouse assessed as kidney weight at 110.3 nmol/kg, po treated for 4 weeks measured after 1 day of last treatment; type: organism-based; conditions: in vivo, 24 h
[11] = tested on: Mus musculus; assay: Toxicity in osteoporotic female mouse at 0.11 umol/kg, po; type: organism-based; conditions: in vivo
[12] = tested on: Mus musculus; assay: Antiosteoporosis activity in ovariectomized ICR mouse assessed as mineral content in femur at 110.3 nmol/kg, po treated for 4 weeks measured after 1 day of last treatment; type: functional; how it was run: as §3
[13] = tested on: Mus musculus; assay: Toxicity in ovariectomized ICR mouse assessed as lung weight at 110.3 nmol/kg, po treated for 4 weeks measured after 1 day of last treatment; type: organism-based; conditions: in vivo, 24 h; how it was run: as §2
[14] = tested on: Mus musculus; assay: Toxicity in ovariectomized ICR mouse assessed as spleen weight at 110.3 nmol/kg, po treated for 4 weeks measured after 1 day of last treatment; type: organism-based; conditions: in vivo, 24 h; how it was run: as §2
[15] = tested on: Mus musculus; assay: Antiosteoporosis activity in ovariectomized ICR mouse assessed as calcium content in femur at 110.3 nmol/kg, po treated for 4 weeks measured after 1 day of last treatment by o-methyl-phenolphthalein; type: functional; how it was run: as §3
[16] = tested on: Mus musculus; assay: Toxicity in ovariectomized ICR mouse assessed as effect on tail bleeding time at 110.3 nmol/kg, po treated for 4 weeks measured after 90 mins of last treatment; type: organism-based; conditions: in vivo, 1.5 h
How it was run: (§4)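 OVX mice received 110.3 nmol/kg orally in 0.5% carboxymethylcellulose daily for 4 weeks. At 30 and 90 min after the last dose, a 2 mm tail cut was made with the mouse in a tube holder; blood was blotted every 30 s until bleeding stopped, and the time was recorded as bleeding time.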

[17] = tested on: Mus musculus; assay: Antiosteoporosis activity in ovariectomized ICR mouse assessed as phosphorous level in serum at 110.3 nmol/kg, po treated for 4 weeks measured after 1 day of last treatment by molybdenum blue method; type: functional; how it was run: as §1
[18] = tested on: Mus musculus; assay: Antiosteoporosis activity in ovariectomized ICR mouse assessed as weight of femur ash at 110.3 nmol/kg, po treated for 4 weeks measured after 1 day of last treatment; type: functional; how it was run: as §3
[19] = tested on: Mus musculus; assay: Antiosteoporosis activity in ovariectomized ICR mouse assessed as weight of dry femur at 110.3 nmol/kg, po treated for 4 weeks measured after 1 day of last treatment; type: functional
How it was run: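 Left femur taken the day after the last dose, cleaned of muscle, length measured, defatted in chloroform–methanol (2:1, 2×3 h), dried 120 °C 6 h and weighed, ashed 800 °C 8 h and weighed. Mineral content = ash/dry weight; femur ash dissolved in 6 N HCl, diluted, calcium by o-methylphenolphthalein complexone. n = 12.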

[20] = tested on: Mus musculus; assay: Toxicity in ovariectomized ICR mouse assessed as effect on uterine weight at 110.3 nmol/kg, po treated for 4 weeks measured after 1 day of last treatment; type: organism-based; conditions: in vivo, 24 h; how it was run: as §2
[21] = tested on: Mus musculus; assay: Antiosteoporosis activity in osteoporotic female mouse at 0.11 umol/kg, po; type: functional, organism-based
How it was run: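 Dose-finding pre-treatment: series of oral doses given to osteoporotic female mice; ex vivo anti-osteoporosis activity assessed to assign a general dose for all later experiments.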

[22] = tested on: Mus musculus; assay: Toxicity in ovariectomized ICR mouse assessed as effect on tail bleeding time at 110.3 nmol/kg, po treated for 4 weeks measured after 30 mins of last treatment; type: organism-based; conditions: in vivo, 0.5 h; how it was run: as §4

Row | Compound | Activity [6] | Activity [7] | Activity [8] | Activity [9] | Activity [10] | Activity [12] | Activity [13] | Activity [14] | Activity [15] | Time [16] | Activity [17] | Activity [18] | Activity [19] | Activity [20] | Time [22] | also measured
1 | N=C(N)NCCC[C@H](N)C(=O)NCC(=O)N[C@@H](CC(=O)O)C(=O)N[C@@H](Cc1ccccc1)C(=O)O (H-RGDF-OH) |  |  |  |  |  |  |  |  |  |  |  |  |  |  |  | Stability [1]: Unstable
2 | H-RGDFRGDF-OH |  |  |  |  |  |  |  |  |  |  |  |  |  |  |  | Activity [2]: inactive; IC50 [3]: 0.26 µmol/kg; Stability [4]: Stable; IC50 [5]: 0.31 µmol/kg
3 | C[C@]12CC[C@@H]3c4ccc(O)cc4CC[C@H]3[C@@H]1CC[C@@H]2OC(=O)CCC(=O)N[C@@H](CCCNC(=N)N)C(=O)NCC(=O)N[C@@H](CC(=O)O)C(=O)N[C@@H](Cc1ccccc1)C(=O)N[C@@H](CCCNC(=N)N)C(=O)NCC(=O)N[C@@H](CC(=O)O)C(=O)N[C@@H](Cc1ccccc1)C(=O)O ({Succinyl(O17-estradiol)}-RGDFRGDF-OH) | 3.01 mM | 1.266 g | 21.56% | 1.64 cm | 0.16 g | 0.625% | 0.109 g | 0.135 g | 64.36% | 571 s | 3.01 mM | 36.87 mg | 56.6 mg | 0.06 g | 584 s | Activity [11]: Non-toxic; Activity [21]: Active
4 | CC(C)[C@H](NC(=O)[C@H](CC(=O)O)NC(=O)CNC(=O)[C@H](CCCNC(=N)N)NC(=O)COc1ccc2c(c1)CC[C@@H]1[C@@H]2CC[C@]2(C)[C@@H](O)CC[C@@H]12)C(=O)O ({Acetyl(estradiol-3-yloxy)}-RGDV-OH) | 3.22 mM | 1.4 g | 20.24% | 1.67 cm | 0.167 g | 0.611% | 0.109 g | 0.133 g | 57.84% | 577 s | 2.99 mM | 33.99 mg | 53.97 mg | 0.064 g | 569 s | 
